According to ChEMBL document CHEMBL3098006, “Preparation of 8-hydroxyquinoline derivatives as potential antibiotics against Staphylococcus aureus” (Bioorg Med Chem Lett, 2014):
In brackets after ≈: the same amount, converted by molar mass.

Legend:
Staphylococcus aureus [1] = experiment: Antibacterial activity against Staphylococcus aureus assessed as growth inhibition after 24 hrs by broth dilution method; type: functional
How it was run: (§1)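 Serial broth dilution in 96-well microtitre plate, compounds from 50 µg/mL top concentration (stocks 50 mg/mL in DMSO); methicillin positive control for S. aureus (from 50 µg/mL), […]. Incubation 37 °C, 24 h; MIC taken as lowest concentration giving complete growth inhibition.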

Escherichia coli = experiment: Antibacterial activity against Escherichia coli assessed as growth inhibition after 24 hrs by broth dilution method; type: functional; how it was run: as §1
Staphylococcus aureus [2] = experiment: Antibacterial activity against Staphylococcus aureus assessed as growth inhibition at 50 ug/mL after 24 hrs; type: functional
How it was run: (§2)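 Agar well diffusion: S. aureus diluted in broth, plated on nutrient agar, wells punched with sterile pipette and loaded with compound (amount per well as in line) or methicillin positive control. Incubation 37 °C, 24 h; inhibition zone recorded as radius in mm, mean ± SD of three results.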

[3] = Cytotoxicity against human NE3 cells assessed as cell shrinkage after 24 hrs by SRB assay; type: cell-based
How it was run: (§3)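 HaCaT keratinocytes and NE3 normal esophageal cells trypsinised, washed, resuspended at about 1×10^5 cells/mL, seeded in 96-well plates 24 h, then exposed 24 h to compounds from 50 µg/mL; doxorubicin 4 µg/mL positive control, 0.1% DMSO vehicle. SRB staining after TCA fixation, absorbance 575 nm; three independent experiments in triplicate, mean ± SD.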

HaCaT = experiment: Cytotoxicity against human HaCaT cells assessed as cell shrinkage after 24 hrs by SRB assay; type: cell-based; how it was run: as §3
Staphylococcus aureus [4] = experiment: Antibacterial activity against Staphylococcus aureus assessed as growth inhibition at 15 ug/mL after 24 hrs; type: functional; settings: read-out: IZ; how it was run: as §2
Staphylococcus aureus [5] = experiment: Antibacterial activity against Staphylococcus aureus assessed as growth inhibition at 5 ug/mL after 24 hrs; type: functional; settings: read-out: IZ; how it was run: as §2

Row | SMILES | MIC (Staphylococcus aureus [1]) [µg/mL] | MIC (Escherichia coli) [µg/mL] | IC50 [3] [µg/mL] | IC50 (HaCaT) [µg/mL] | other results
1 | Cc1ccc2cccc(OCc3ccccc3)c2n1 | > 50 | > 50 | – | – | –
2 | O=Cc1ccc2cccc(O)c2n1 | 50 (≈ 289 µM) | > 50 | 16.1 (≈ 92.7 µM) | 19.1 (≈ 111 µM) | inhibition zone (IZ) (Staphylococcus aureus [2]): 7.5 mm
3 | Cc1ccc2cccc(OCCN3CCCCC3)c2n1 | > 50 | > 50 | – | – | –
4 | CCOc1cccc2ccc(C)nc12 | > 50 | > 50 | – | – | –
5 | COc1cccc2ccc(C)nc12 | > 50 | > 50 | – | – | –
6 | CCCCOc1cccc2ccc(C)nc12 | > 50 | > 50 | – | – | –
7 | Cl.O=Cc1ccc2cccc(O)c2n1 | 50 | > 50 | 18.1 | 22.5 | zone of inhibition at 50 µg/mL (Staphylococcus aureus [2]; Staphylococcus aureus, 24 h, read-out: IZ): 4.4 mm
8 | CC1(C)S[C@@H]2[C@H](NC(=O)[C@H](N)c3ccccc3)C(=O)N2[C@H]1C(=O)O [AMPICILLIN] | – | 7.5 (≈ 21.5 µM) | – | – | –
9 | Cc1ccc2c(Br)cc(Br)c(O)c2n1 [BROQUINALDOL] | 6.25 (≈ 19.7 µM) | > 50 | 18.6 (≈ 58.7 µM) | 22.5 (≈ 70.9 µM) | zone of inhibition at 15 µg/mL (Staphylococcus aureus [4]): 7.43 mm
10 | COc1cccc2c1C(=O)c1c(O)c3c(c(O)c1C2=O)C[C@@](O)(C(=O)CO)C[C@@H]3O[C@H]1C[C@H](N)[C@H](O)[C@H](C)O1 [DOXORUBICIN] | – | – | 1.89 (≈ 3.48 µM) | 3.26 (≈ 6 µM) | –
11 | COc1cccc(OC)c1C(=O)N[C@@H]1C(=O)N2[C@@H]1SC(C)(C)[C@@H]2C(=O)O [METHICILLIN] | 3.12 (≈ 8.21 µM) | – | – | – | zone of inhibition at 5 µg/mL (Staphylococcus aureus [5]): 10.8 mm
